In publication PMC2998688 (British Journal of Pharmacology, 2010):
Values joined by “and” are separate entries in the source; they are usually repeats but may differ in a detail not shown here. Identical values can stand only once.

What was measured:
full-length IP3R1 = full-length IP3R1 (Rattus norvegicus, UniProt P29994); format: binding; settings: full-length IP3R1, TEM
IP3R1^R504Q = IP3R1^R504Q (Rattus norvegicus, UniProt P29994, DEL318-332/R504Q); test: Ca2+ release from permeabilized DT40 cells expressing only IP3R1^R504Q; format: cell-based
Chain of IP3R1^R504Q (P29994 1-2735 isoform P29994-2 R489Q): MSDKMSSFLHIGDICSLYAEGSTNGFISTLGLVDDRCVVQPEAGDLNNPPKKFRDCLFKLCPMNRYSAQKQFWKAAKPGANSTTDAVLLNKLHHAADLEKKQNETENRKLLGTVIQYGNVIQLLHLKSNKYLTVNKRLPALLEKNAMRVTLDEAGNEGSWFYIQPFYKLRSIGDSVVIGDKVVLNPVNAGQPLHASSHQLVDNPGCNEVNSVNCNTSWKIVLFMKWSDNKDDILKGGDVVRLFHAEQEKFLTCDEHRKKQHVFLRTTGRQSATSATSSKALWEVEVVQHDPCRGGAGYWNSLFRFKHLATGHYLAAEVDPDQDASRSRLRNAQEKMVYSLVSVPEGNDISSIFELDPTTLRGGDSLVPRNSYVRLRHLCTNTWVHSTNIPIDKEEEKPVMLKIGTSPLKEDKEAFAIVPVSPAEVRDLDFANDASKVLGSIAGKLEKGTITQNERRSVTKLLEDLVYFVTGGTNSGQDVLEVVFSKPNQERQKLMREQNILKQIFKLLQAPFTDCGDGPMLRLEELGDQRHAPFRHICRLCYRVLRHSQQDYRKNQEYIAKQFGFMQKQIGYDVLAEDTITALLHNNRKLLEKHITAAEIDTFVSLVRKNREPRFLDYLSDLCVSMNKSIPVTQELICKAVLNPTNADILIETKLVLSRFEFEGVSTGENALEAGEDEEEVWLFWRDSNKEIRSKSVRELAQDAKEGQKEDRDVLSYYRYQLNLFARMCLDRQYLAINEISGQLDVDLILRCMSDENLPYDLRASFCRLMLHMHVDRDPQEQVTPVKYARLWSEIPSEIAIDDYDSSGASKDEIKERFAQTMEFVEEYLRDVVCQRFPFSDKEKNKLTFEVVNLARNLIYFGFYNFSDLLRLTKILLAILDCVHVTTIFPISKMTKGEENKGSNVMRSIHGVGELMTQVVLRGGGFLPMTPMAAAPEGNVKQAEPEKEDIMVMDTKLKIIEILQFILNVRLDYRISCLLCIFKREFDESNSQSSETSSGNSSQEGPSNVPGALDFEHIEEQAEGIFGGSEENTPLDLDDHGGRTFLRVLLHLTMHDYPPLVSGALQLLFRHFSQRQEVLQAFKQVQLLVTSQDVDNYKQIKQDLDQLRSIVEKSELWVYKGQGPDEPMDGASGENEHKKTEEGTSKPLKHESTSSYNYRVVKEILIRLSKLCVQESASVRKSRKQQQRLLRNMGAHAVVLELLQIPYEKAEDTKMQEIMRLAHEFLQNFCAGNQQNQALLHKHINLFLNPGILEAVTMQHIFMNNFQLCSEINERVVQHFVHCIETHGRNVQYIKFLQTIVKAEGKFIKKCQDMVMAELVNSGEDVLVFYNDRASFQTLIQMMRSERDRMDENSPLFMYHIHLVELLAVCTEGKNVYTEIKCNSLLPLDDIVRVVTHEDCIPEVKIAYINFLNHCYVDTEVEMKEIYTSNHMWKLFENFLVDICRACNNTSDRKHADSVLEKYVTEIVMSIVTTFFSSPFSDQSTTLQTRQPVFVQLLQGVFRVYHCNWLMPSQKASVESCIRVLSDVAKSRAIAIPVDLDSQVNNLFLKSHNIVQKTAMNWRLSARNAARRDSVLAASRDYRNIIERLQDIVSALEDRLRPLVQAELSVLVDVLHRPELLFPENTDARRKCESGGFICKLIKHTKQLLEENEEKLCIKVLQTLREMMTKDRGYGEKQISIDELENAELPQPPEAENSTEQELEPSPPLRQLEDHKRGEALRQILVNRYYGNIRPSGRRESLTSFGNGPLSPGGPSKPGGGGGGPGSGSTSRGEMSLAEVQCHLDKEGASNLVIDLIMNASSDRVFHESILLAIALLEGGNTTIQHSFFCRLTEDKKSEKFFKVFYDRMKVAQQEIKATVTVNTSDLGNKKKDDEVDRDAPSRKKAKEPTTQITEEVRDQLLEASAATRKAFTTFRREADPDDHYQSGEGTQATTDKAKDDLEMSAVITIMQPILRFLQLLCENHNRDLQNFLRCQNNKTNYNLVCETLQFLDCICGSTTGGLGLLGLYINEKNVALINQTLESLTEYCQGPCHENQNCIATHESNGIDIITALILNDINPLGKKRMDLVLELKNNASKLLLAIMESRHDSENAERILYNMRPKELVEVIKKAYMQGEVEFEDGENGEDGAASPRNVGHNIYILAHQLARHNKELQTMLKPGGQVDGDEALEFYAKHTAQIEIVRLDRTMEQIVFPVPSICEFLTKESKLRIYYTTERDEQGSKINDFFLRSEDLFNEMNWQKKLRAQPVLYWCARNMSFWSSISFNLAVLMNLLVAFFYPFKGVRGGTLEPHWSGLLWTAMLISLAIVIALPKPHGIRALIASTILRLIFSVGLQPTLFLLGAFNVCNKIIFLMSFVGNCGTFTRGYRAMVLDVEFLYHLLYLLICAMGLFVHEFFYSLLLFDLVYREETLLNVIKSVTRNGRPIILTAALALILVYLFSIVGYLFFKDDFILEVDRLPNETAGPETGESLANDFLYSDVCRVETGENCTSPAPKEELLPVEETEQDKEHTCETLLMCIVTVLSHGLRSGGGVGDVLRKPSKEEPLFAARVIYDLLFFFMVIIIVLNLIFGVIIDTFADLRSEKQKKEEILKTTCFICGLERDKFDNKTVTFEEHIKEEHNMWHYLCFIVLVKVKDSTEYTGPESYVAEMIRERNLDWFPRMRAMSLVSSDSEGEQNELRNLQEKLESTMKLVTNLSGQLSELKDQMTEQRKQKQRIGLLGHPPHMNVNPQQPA

[1] = target: IBC^R504Q fragment of IP3R1 (Rattus norvegicus, UniProt P29994, R504Q); test: Equilibrium-competition 3H-IP3 binding to IBC^R504Q; settings: CLM
Chain of IBC^R504Q fragment of IP3R1 (P29994 224-604 R504Q): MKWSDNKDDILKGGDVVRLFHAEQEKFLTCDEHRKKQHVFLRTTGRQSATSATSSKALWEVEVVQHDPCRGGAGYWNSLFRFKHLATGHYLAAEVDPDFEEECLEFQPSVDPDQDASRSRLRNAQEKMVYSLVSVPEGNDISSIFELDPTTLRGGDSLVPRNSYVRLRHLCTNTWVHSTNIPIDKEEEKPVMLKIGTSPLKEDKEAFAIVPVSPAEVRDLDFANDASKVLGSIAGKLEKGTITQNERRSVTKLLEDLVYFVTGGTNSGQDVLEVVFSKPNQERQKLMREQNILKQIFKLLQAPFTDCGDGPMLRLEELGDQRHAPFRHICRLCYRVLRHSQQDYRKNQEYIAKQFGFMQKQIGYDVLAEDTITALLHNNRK
Outline: (§1)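 His6-tagged rat IP3R1 IBC (residues 224–604, S1 site included), wild type or point mutant, expressed in E. coli BL21(DE3) (0.5 mM IPTG, 20 h, 15°C). Lysate (~1–10 µg protein) incubated 5 min at 4°C in CLM (pH 7.0, free Ca2+ 220 nM) with 3H-IP3 (0.75–3 nM) and competitor. PEG/γ-globulin precipitation, scintillation counting. Hill fit; Kd by Cheng–Prusoff; ΔpKd from log differences.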

[2] = target: IBC (IP3-binding core, residues 224–604 of IP3R1) (Rattus norvegicus, UniProt P29994); test: Equilibrium-competition 3H-IP3 binding to the IBC; settings: CLM
Chain of IBC (IP3-binding core, residues 224–604 of IP3R1) (P29994 224-604): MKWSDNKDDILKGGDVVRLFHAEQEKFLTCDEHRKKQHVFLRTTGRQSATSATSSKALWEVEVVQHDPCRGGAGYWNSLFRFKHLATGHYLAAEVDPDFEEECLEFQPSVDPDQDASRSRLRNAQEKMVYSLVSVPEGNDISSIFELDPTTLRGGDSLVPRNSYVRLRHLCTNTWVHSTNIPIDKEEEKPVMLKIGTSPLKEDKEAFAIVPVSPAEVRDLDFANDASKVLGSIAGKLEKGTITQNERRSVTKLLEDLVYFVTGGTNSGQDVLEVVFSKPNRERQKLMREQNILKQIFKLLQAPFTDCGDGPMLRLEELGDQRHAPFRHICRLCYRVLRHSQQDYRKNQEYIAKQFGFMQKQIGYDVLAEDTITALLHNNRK
Outline: as §1

[3] = target: NT^R504Q fragment of IP3R1 (Rattus norvegicus, UniProt P29994, DEL318-332/R504Q); test: Equilibrium-competition 3H-IP3 binding to NT^R504Q; settings: TEM
Chain of NT^R504Q fragment of IP3R1 (P29994 1-589 isoform P29994-2 R489Q limits assumed): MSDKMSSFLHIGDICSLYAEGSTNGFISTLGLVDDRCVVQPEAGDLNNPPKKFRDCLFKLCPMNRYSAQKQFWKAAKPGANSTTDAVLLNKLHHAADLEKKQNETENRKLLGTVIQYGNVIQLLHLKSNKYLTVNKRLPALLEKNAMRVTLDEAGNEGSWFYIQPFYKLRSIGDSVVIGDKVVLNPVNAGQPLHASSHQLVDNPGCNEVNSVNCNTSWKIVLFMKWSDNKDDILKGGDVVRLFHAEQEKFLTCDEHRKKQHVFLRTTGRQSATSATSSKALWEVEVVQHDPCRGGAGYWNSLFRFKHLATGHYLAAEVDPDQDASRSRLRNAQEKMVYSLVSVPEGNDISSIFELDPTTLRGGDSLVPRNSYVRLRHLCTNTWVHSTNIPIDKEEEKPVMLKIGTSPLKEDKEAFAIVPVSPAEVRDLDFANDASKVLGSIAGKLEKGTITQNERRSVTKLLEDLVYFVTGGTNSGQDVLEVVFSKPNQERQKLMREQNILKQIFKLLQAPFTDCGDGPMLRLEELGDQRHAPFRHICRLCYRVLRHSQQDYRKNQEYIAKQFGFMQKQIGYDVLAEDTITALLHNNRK
Outline: (§2)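 Rat IP3R1 N-terminal fragment (residues 1–604, lacking S1 site), His6-tagged, wild type or point mutant, expressed in E. coli BL21(DE3) as bacterial lysate (~1–10 µg protein). Competed against 1.5 nM 3H-IP3 for 5 min at 4°C in TEM (50 mM Tris, 1 mM EDTA, pH 8.3) or, for wild-type NT only, CLM (pH 7.0). Counted after PEG precipitation. Hill fit; Kd by Cheng–Prusoff; ΔpKd from log values.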

IP3R1^R568Q = IP3R1^R568Q (Rattus norvegicus, UniProt P29994, DEL318-332/R568Q); test: Ca2+ release from permeabilized DT40 cells expressing only IP3R1^R568Q; format: cell-based
Outline: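 Mag-fluo-4 AM (20 µM, 1 h, 20°C) loaded into DT40 cells lacking endogenous IP3R and stably expressing mutant rat IP3R1. Cells were saponin-permeabilized (10 µg·mL−1) into Mg2+-free CLM with 10 µM FCCP, free Ca2+ ~220 nM. Stores were loaded with 1.5 mM MgATP before test compound was added. Fluorescence was read at 485/520 nm, 20°C. Release is a fraction of ATP-dependent uptake, Hill-fitted for EC50, with ΔpEC50 versus wild type from log values. Three determinations per experiment, 4–6 experiments.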

[4] = target: NT (residues 1–604) of IP3R1 (Rattus norvegicus, UniProt P29994, DEL318-332); test: Equilibrium-competition 3H-IP3 binding to the NT fragment; settings: for Binding ΔpKd, IP3 / AdA: pair IP3 / AdA
Chain of NT (residues 1–604) of IP3R1 (P29994 1-589 isoform P29994-2 limits assumed, stated change not applied): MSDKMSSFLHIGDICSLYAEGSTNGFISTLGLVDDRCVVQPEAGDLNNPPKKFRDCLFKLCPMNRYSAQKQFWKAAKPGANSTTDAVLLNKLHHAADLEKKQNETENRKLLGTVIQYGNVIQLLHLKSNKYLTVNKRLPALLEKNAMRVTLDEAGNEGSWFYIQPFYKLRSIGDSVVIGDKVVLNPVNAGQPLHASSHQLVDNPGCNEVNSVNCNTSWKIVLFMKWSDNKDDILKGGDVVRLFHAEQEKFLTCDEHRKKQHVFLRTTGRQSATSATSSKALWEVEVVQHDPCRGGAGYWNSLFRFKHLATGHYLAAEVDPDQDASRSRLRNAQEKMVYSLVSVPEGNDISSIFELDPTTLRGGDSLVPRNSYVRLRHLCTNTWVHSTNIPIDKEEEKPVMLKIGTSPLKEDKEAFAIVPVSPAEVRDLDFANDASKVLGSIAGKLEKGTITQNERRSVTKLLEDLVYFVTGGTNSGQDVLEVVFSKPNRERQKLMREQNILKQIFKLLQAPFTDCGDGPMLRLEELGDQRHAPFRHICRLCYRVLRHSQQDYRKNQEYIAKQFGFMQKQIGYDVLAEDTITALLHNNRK
Outline: as §2

[5] = target: IBC^R568Q fragment of IP3R1 (Rattus norvegicus, UniProt P29994, R568Q); test: Equilibrium-competition 3H-IP3 binding to IBC^R568Q
Chain of IBC^R568Q fragment of IP3R1 (P29994 224-604 R568Q): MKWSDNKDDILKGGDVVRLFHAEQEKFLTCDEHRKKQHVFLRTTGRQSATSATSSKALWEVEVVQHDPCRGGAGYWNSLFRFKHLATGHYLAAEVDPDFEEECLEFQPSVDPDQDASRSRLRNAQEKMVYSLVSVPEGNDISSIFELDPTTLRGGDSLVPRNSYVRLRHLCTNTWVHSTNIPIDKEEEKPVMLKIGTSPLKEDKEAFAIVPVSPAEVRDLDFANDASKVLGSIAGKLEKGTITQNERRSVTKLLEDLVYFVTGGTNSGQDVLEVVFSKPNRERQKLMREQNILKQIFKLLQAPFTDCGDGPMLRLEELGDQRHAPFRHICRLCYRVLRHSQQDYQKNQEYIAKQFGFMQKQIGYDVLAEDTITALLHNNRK
Outline: as §1

[6] = target: rat IP3R1 (recombinant, expressed in DT40 cells) (Rattus norvegicus, UniProt P29994); test: Ca2+ release from intracellular stores of permeabilized DT40-IP3R1 cells; format: cell-based; settings: for fold more potent than IP3 in functional assays: Ca2+ release, relative to IP3
IP3R = settings: recalculated from published data; ref Takahashi et al., 1994a,b,c; cited from earlier work
[7] = target: NT^R568Q fragment of IP3R1 (Rattus norvegicus, UniProt P29994, DEL318-332/R568Q); test: Equilibrium-competition 3H-IP3 binding to NT^R568Q
Outline: as §2

Binding nHill ± SEM (full-length IP3R1): 1.5 ± 0.1 | EC50 (IP3R1^R504Q): 604 nM | Relative potency ΔpEC50, R504Q / wild-type IP3R1 (IP3R1^R504Q; Ca2+ release, IP3R1^R504Q vs IP3R1): 2.29 ± 0.06 | Ca2+ release nHill ± SEM (IP3R1^R504Q; IP3R1^R504Q): 1.3 ± 0.2 | Release (%) (IP3R1^R504Q; maximal Ca2+ release, IP3R1^R504Q): 61 ± 3% | Relative affinity ΔpKd, R504Q / wild-type IBC ([1]; IBC^R504Q vs IBC): 2.55 ± 0.05 | fold reduction of affinity by the R504Q mutation ([1]; IBC^R504Q vs IBC): 353 fold | nHill ± SEM ([1]; IBC^R504Q): 1.5 ± 0.2 | Kd ([1]; Kd, IBC^R504Q): 149 nM | fold greater affinity than IP3 [2]: ~20 fold | nHill ± SEM [2]: 1.3 ± 0.3 | Kd ([2]; Kd): 0.31 nM | Binding ΔpKd, IP3 / AdA ([2]; pair IP3 / AdA): 1.37 ± 0.07 | Kd ([3]; Kd): 16.5 nM | nHill ± SEM [3]: 0.9 ± 0.1 | EC50 (IP3R1^R568Q): 20 nM | Relative potency ΔpEC50, R568Q / wild-type IP3R1 (IP3R1^R568Q; Ca2+ release, IP3R1^R568Q vs IP3R1): 0.81 ± 0.07 | fold reduction of potency in IP3R1^R568Q cells (IP3R1^R568Q; Ca2+ release, vs wild-type IP3R1): sixfold | Ca2+ release nHill ± SEM (IP3R1^R568Q; IP3R1^R568Q): 1.0 ± 0.2 | Release (%) (IP3R1^R568Q; maximal Ca2+ release, IP3R1^R568Q): 53 ± 3% | nHill ± SEM ([4]; CLM): 1.3 ± 0.2 | Kd ([4]; Kd, CLM): 3.44 nM | fold greater affinity than IP3 ([4]; TEM): about 15 fold | nHill ± SEM ([4]; TEM): 1.0 ± 0.1 | Kd ([4]; pKd ± SEM, TEM): 0.141 nM | Binding ΔpKd, IP3 / AdA ([4]; CLM): 1.14 ± 0.21 | Binding ΔpKd, IP3 / AdA ([4]; TEM): 1.18 ± 0.12 | Kd [5]: 9.48 nM | Relative affinity ΔpKd, R568Q / wild-type IBC ([5]; IBC^R568Q vs IBC, CLM): 1.49 ± 0.11 | fold reduction of affinity by the R568Q mutation ([5]; IBC^R568Q vs IBC, CLM): ~30 fold and 31 fold | nHill ± SEM ([5]; IBC^R568Q, CLM): 1.3 ± 0.6 | EC50 ([6]; Ca2+ release EC50, DT40 cells expressing wild-type IP3R1): 3 nM | EC50 ([6]; Ca2+ release pEC50 ± SEM, permeabilized DT40-IP3R1 cells, CLM): 3.09 nM | fold more potent than IP3 in functional assays ([6]; CLM): ~12 fold | fold more potent than IP3 in functional assays ([6]; CLM, listed as Adenophostin A): at least 12 fold | Ca2+ release, Release (%) ([6]; maximal Ca2+ release, fraction of ATP-dependent uptake, wild-type IP3R1): 78 ± 3% | Ca2+ release ΔpEC50, IP3 / AdA ([6]; pair IP3 / AdA, DT40-IP3R1 cells): 1.09 ± 0.05 | Ca2+ release nHill ± SEM ([6]; permeabilized DT40-IP3R1 cells, CLM): 1.4 ± 0.1 | Kd [7]: 2.81 nM | nHill ± SEM ([7]; NT^R568Q, TEM): 1.3 ± 0.2
SMILES: Nc1ncnc2c1ncn2[C@@H]1O[C@H](CO)[C@@H](O[C@H]2O[C@H](CO)[C@@H](OP(=O)(O)O)[C@H](OP(=O)(O)O)[C@H]2O)[C@H]1OP(=O)(O)O [AdA, adenophostin A]
fold greater affinity than IP3 (IP3R): about 18 fold
